Assay results pooled from the literature.
Lines come from different studies, so protocols differ.
Target: Cannabinoid receptor 2 (CNR2, Homo sapiens, UniProt P34972)
Observed: ligand displacement
Technique: radioligand

CCOC(=O)C(CCCOC)NC(=O)c1ccc(C2CC2)c(Cc2ccc(F)cc2)n1 (stereo not drawn)  Ki (cell membranes): 17 nM
CCCCC/C=C\C/C=C\C/C=C\C/C=C\CCCC(=O)NCCCl  Ki (cell membranes): 5200 nM
CCCCCc1cc(O)c(C/C=C(\C)CCC2OC2(C)C)c(O)c1 (stereo not drawn)  Ki (cell membranes): 4720 nM
CCCCCn1cc(C(=O)C2C(C)(C)C2(C)C)c2ccccc21  Ki (cell membranes): 4.51 nM
CCCCCc1cc(O)c2c(c1)OC(C)(C)[C@@H]1CC[C@](C)(O)[C@@H](O)[C@@H]21  Ki (cell membranes): 2140 nM
NC(=O)[C@@H]1CC(F)(F)CN1C(=O)c1ccc(N2CC(F)(F)C2)c(OCC2CC2)n1  Ki (cell membranes): 40 nM
CCOC(=O)C(CC)(CCCSCCOCCOCCNc1ccc([N+](=O)[O-])c2nonc12)NC(=O)c1ccc(C2CC2)c(Cc2ccc(F)cc2)n1 (racemic)  Ki (cell membranes): 22 nM
CCCS(=O)(=O)Oc1ccc(-n2c(-c3ccc(Cl)cc3Cl)nc(C(=O)NN3CCCCC3)c2C)cc1  Ki (cell membranes): 35 nM
CCCc1cc(O)c2c(c1)OC(C)(C)c1ccc(C)cc1-2  Ki (cell membranes): 4780 nM
CCCCCn1c2ccccc2c2cc(C(=O)N3CCN(CC(=O)NC(C)(C)C)CC3)ccc21  Ki: 2000 nM
CCOC(=O)C(CC)(CCCSCCOCCOCCOCCOCCNC(=O)OC(C)(C)C)NC(=O)c1ccc(C2CC2)c(Cc2ccc(F)cc2)n1 (stereo not drawn)  Ki (cell membranes): 140 nM
CCCCCc1cc(O)c2c(c1)OC(C)(C)c1ccc(C)cc1-2  Ki (cell membranes): 73 nM
Cc1c(C(=O)Nc2ccc(F)nc2)nc(-c2ccc(Cl)cc2Cl)n1-c1ccc(OS(=O)(=O)CCC(F)(F)F)cc1  Ki (cell membranes): 1.4 nM
CCOC(=O)C(CC)(CCCSC)NC(=O)c1ccc(C2CC2)c(Cc2ccc(F)cc2)n1 (stereo not drawn)  Ki (cell membranes): 1.3 nM
CCCCCc1cc(O)c2c(c1)OC(C)(C)[C@@H]1CC=C(C)[C@H](O)[C@@H]21  Ki (cell membranes): 30 nM
